Assay results published in ChEMBL document CHEMBL1152628, “Synthesis and antioxidant properties of new chromone derivatives” (Bioorg Med Chem, 2009).
pIC50: −log10 of the molar value. Activity calls are given as the source filed them. The calls are words filed in the database; no cut-off is given here.

How the values were obtained:
[1] = Antioxidant activity assessed as peroxynitrite scavenging activity in presence of NaHCO3 by fluorescent rhodamine formation assay; type: functional
[2] = Antioxidant activity assessed as peroxynitrite scavenging activity in absence of NaHCO3 by fluorescent rhodamine formation assay; type: functional
[3] = Antioxidant activity assessed as peroxyl radical scavenging activity by measuring oxygen radical absorbance capacity; type: functional; set-up: reference not given here
[4] = Antioxidant activity assessed as superoxide radical scavenging activity by NBT dye reduction assay; type: functional
In short: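 Superoxide generated by the NADH/PMS system. Scavenging read as inhibition (%) of O2•−-driven NBT reduction to diformazan at 560 nm. Tiron was the positive control. IC50 given as mean ± SE, five experiments in triplicate.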

[5] = Antioxidant activity assessed as hydrogen peroxide scavenging activity at 1 mM by lucigenin oxidation assay; type: functional
[6] = Iron chelating activity assessed as Fe(2+)-compound complex formation at 10 uM by UV-Vis absorption spectroscopy; type: functional
In short: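 Iron chelation checked from changes in the UV–vis spectrum (300–600 nm) of a 10 µM (final) compound solution in 20 mM phosphate buffer, pH 7.2. Fe(II) was added sequentially to 0, 2, 4, 6, 8, 10, 12, 14 and 16 µM.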

[7] = Antioxidant activity assessed as nitric oxide scavenging activity by fluorescent triazofluorescein formation assay; type: functional
In short: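 NO scavenging measured as inhibition (%) of NO-induced oxidation of non-fluorescent DAF-2 to fluorescent triazolofluorescein. Rutin was the positive control. IC50 given as mean ± SE, five experiments in triplicate.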

[8] = Reducing activity assessed as reduction of ferric ion by reducing power assay
In short: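 Compounds in 1:4 water/DMSO were mixed with 0.2 M phosphate buffer pH 6.6 and 1% w/v K3Fe(CN)6, then held 20 min at 50 °C. After 10% w/v TCA and centrifugation (10 min, 3000 g), the supernatant was diluted with water plus 0.1% w/v FeCl3 and read at 700 nm. Ascorbic acid was the positive control. Values are mean ± SE of triplicates.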

[9] = Antioxidant activity assessed as singlet oxygen scavenging activity by fluorescent rhodamine formation assay; type: functional
In short: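 Singlet oxygen scavenging monitored as inhibition (%) of 1O2-induced oxidation of non-fluorescent dihydrorhodamine to fluorescent rhodamine. Ascorbic acid was the positive control. IC50 given as mean ± SE, five experiments in triplicate.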

[10] = Antioxidant activity assessed as hypochlorous acid scavenging activity at 200 uM by fluorescent rhodamine formation assay; type: functional
In short: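 HOCl was made by bringing 1% (m/v) NaOCl to pH 6.2 with 10% H2SO4. Scavenging was read as inhibition (%) of HOCl-induced oxidation of dihydrorhodamine to fluorescent rhodamine. Value given as mean % at the highest tested concentration (200 µM). Five experiments in triplicate.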

[11] = Antioxidant activity assessed as hypochlorous acid scavenging activity by fluorescent rhodamine formation assay; type: functional
In short: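 Fluorescent assay of HOCl-induced dihydrorhodamine oxidation to rhodamine, with HOCl from 1% (m/v) NaOCl adjusted to pH 6.2 with 10% H2SO4. Lipoic acid was the positive control. IC50 (mean ± SE) comes from % inhibition, five experiments in triplicate.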

[12] = Antioxidant activity assessed as hydrogen peroxide scavenging activity by lucigenin oxidation assay; type: functional
In short: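 H2O2 scavenging followed as inhibition (%) of H2O2-induced lucigenin oxidation on a microplate reader. Ascorbic acid was the positive control. IC50 reported as mean ± SE from five experiments, each in triplicate.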

pIC50 [1]	pIC50 [2]	pIC50 [4]	pIC50 [7]	pIC50 [9]	pIC50 [11]	pIC50 [12]	SMILES	Activity [3]	Activity [5]	Activity [6]	Activity [8]	Activity [10]
			5.93				C[C@@H]1O[C@@H](OC[C@H]2O[C@@H](Oc3c(-c4ccc(O)c(O)c4)oc4cc(O)cc(O)c4c3=O)[C@H](O)[C@@H](O)[C@@H]2O)[C@H](O)[C@H](O)[C@H]1O [RUTIN]					
5.71	6.18	4.71	5.44	4.37	5.64	3.44	O=C(c1ccc(O)c(O)c1)c1c(-c2ccc(O)c(O)c2)oc2cc(O)cc(O)c2c1=O	4.32			Active	
5.74	6.08	4.11	5.31	5.10	5.77	3.63	CCCCCCCCCCc1c(-c2ccc(O)c(O)c2)oc2cc(O)cc(O)c2c1=O	1.63				
5.91	6.22	4.29	5.57	4.21	5.84	3.30	CCCCc1c(-c2ccc(O)c(O)c2)oc2cc(O)cc(O)c2c1=O	2.66			Active	
5.74	5.83	4.20	5.48	4.23	5.60	3.46	CCCCCCc1c(-c2ccc(O)c(O)c2)oc2cc(O)cc(O)c2c1=O	2			Active	

More lines, now with the values behind:

SMILES	pIC50 [1]	pIC50 [2]	pIC50 [4]	pIC50 [7]	pIC50 [9]	pIC50 [11]	pIC50 [12]	Activity [3]	Activity [5]	Activity [6]	Activity [8]	Activity [10]
O=c1c2ccccc2[se]n1-c1ccccc1 [EBSELEN]	5.28	6.00										
COc1ccc(/C=C/c2cc(=O)c3ccc(O)c(O)c3o2)cc1OC	5.68	6.23	4.59	6.60	5.00			1.4	31%	Active	Active	47%
O=C(O)CCCCC1CCSS1 (stereo not drawn) [LIPOIC ACID, ALPHA]						5.71						
O=S(=O)(O)c1cc(O)c(O)c(S(=O)(=O)O)c1 [TIRON]			3.54									
COc1ccc2c(=O)cc(/C=C/c3ccc(O)c(O)c3)oc2c1OC	6.03	5.92	4.68	6.43	5.10	5.33	3.15	2.74		Active	Active	
O=C1O[C@H]([C@@H](O)CO)C(O)=C1O [ASCORBIC ACID]					4.99		3.25	0.405			Active	
O=c1cc(/C=C/c2ccc(O)c(O)c2)oc2c(O)c(O)ccc12	5.80	6.07	4.75	6.71	5.33	4.17	3.10	2.58		Active	Active	
